This note sets out measurements from publication PMC9298202 (Chemmedchem, 2021).

For one experiment, the system named is J774.2 macrophages. Briefly: Cytotoxicity in J774.2 macrophages. It counts as cell-based. The note with it: Mus musculus, J774.2, 72 h, read-out: Toxicity in macrophages IC50.
For experiment [1], the system named is Leishmania braziliensis amastigote forms. Briefly: In vitro activity on amastigote. It counts as cell-based. The note with it: for Selectivity index Amastigote forms: L. braziliensis, IC50 macrophages toxicity/IC50 activity; for IC50: Leishmania braziliensis, read-out: Activity IC50 Amastigote forms. The method, boiled down:
(§1)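 J774.2 macrophages were infected with promastigotes, which became intracellular amastigotes within 1 day; test compounds were then added. IC50 came from linear regression of Kc values at 1, 10, 25 and 200 µM, averaging four determinations.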

Another experiment relates to Vero cells. Briefly: Cytotoxicity in Vero cells. It counts as cell-based. Conditions: Chlorocebus sabaeus, Vero, 72 h, read-out: Vero cells toxicity IC50. The method, boiled down:
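Vero cells were grown in RPMI + 10% inactivated FBS at 37 °C in humidified 5% CO2. They were resuspended at 1×10^5 cells/mL, cultured 2 days, then given fresh medium with test compound for 72 h. Viability was read by flow cytometry. IC50 was derived by linear regression from Kc values; results average four determinations.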

The subject of experiment [2] is Leishmania infantum amastigote forms. The experiment can be described thus: In vitro activity on amastigote. The class given is cell-based. The note with it: for Selectivity index Amastigote forms: L. infantum, IC50 macrophages toxicity/IC50 activity; for IC50: Leishmania infantum, read-out: Activity IC50 Amastigote forms.
Experiment [3] has as its system Leishmania donovani promastigote forms. The experiment can be described thus: In vitro activity on promastigote. It counts as cell-based. The note with it: for Selectivity index Promastigote forms: L. donovani, IC50 macrophages toxicity/IC50 activity; for IC50: Leishmania donovani, read-out: Activity IC50 Promastigote forms. A digest of the protocol:
(§2)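 Extracellular promastigotes were tested at 1, 10, 25 and 200 µM, and IC50 was derived by linear regression from Kc values, averaging four determinations.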

For experiment [4], the system named is Trypanosoma cruzi SN3 amastigote forms. Briefly: Amastigote assay, T. cruzi SN3. The class given is cell-based. Conditions: for Selectivity index Amastigote forms: T. cruzi SN3, IC50 Vero cell toxicity/IC50 activity; for IC50: Trypanosoma cruzi, read-out: Activity IC50 Amastigote forms. The method, boiled down:
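Vero cells in RPMI + 10% inactivated FBS (37 °C, 5% CO2) were seeded at 1×10^4 cells/well on coverslips for 2 days. They were infected 10:1 with SN3 metacyclic forms, obtained by 12-day culture of epimastigotes at 28 °C in modified Grace's medium (~40% metacyclic). After 24 h, cells were washed and exposed to 6.25–100 µM for 72 h. Giemsa-stained amastigotes were counted; IC50 from four determinations; SI used Vero IC50.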

Experiment [5] relates to Trypanosoma cruzi SN3 epimastigote forms. Briefly: Epimastigote assay, T. cruzi SN3. It counts as cell-based. The note with it: for Selectivity index Epimastigote forms: T. cruzi SN3, IC50 Vero cell toxicity/IC50 activity; for IC50: Trypanosoma cruzi, read-out: Activity IC50 Epimastigote forms. A digest of the protocol: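 SN3 epimastigotes (Rhodnius prolixus isolate, Colombia) were grown at 28 °C in Grace's Insect Medium + 10% inactivated FBS. Exponential-phase cells were plated at 5×10^4 parasites/well with test compound in MTL medium at 100, 50, 25, 12,5 and 6,25 µM. Counts after 72 h used a Neubauer chamber. IC50 came from linear regression of Kc values; SI = Vero IC50/epimastigote IC50.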

Experiment [6] relates to Leishmania infantum promastigote forms. Briefly: In vitro activity on promastigote. It counts as cell-based. Conditions: for Selectivity index Promastigote forms: L. infantum, IC50 macrophages toxicity/IC50 activity; for IC50: Leishmania infantum, read-out: Activity IC50 Promastigote forms.
For experiment [7], the system named is Fe-SOD in T. cruzi epimastigotes. Briefly: Fe-SOD inhibition, T. cruzi. Conditions: extent reached in the tested concentration range (Figure 9). It counts as biochemical, Trypanosoma cruzi. The method, boiled down:
(§3)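 Promastigotes or T. cruzi epimastigotes were grown in MTL (HBSS + 10% heat-inactivated FBS) at 26 °C to ~1×10^7/mL. Log-phase cells were pelleted and held 24 h at 27 °C to excrete SOD. Filtered supernatant was fractionated with 35% then 85% ammonium sulphate and desalted on Sephadex G-25. Activity was measured as NBT reduction (methionine, riboflavin, Triton X-100) at 560 nm before and after 10 min UV illumination.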

Experiment [8] deals with Leishmania donovani amastigote forms. Briefly: In vitro activity on amastigote. The class given is cell-based. Conditions: for Selectivity index Amastigote forms: L. donovani, IC50 macrophages toxicity/IC50 activity; for IC50: Leishmania donovani, read-out: Activity IC50 Amastigote forms. A digest of the protocol: as §1
Experiment [9] relates to Leishmania braziliensis promastigote forms. The experiment can be described thus: In vitro activity on promastigote. It counts as cell-based. The note with it: for Selectivity index Promastigote forms: L. braziliensis, IC50 macrophages toxicity/IC50 activity; for IC50: Leishmania braziliensis, read-out: Activity IC50 Promastigote forms. The method, boiled down: as §2
Experiment [10] has as its system Trypanosoma cruzi SN3 trypomastigote forms. Briefly: Trypomastigote activity, T. cruzi SN3. It counts as cell-based. Conditions: for Selectivity index Trypomastigote forms: T. cruzi SN3, IC50 Vero cell toxicity/IC50 activity; for IC50: Trypanosoma cruzi, read-out: Activity IC50 Trypomastigote forms.
Experiment [11] deals with Fe-SOD in L. infantum promastigotes. Briefly: Fe-SOD inhibition, L. infantum. It counts as biochemical, Leishmania infantum. The note with it: extent reached in the tested concentration range (Figure 6). A digest of the protocol: as §3

Take `c1ccc2c(NCCCn3ccnc3)ncnc2c1` [3 b, N ‐[3‐(1H‐imidazol‐1‐yl)propyl]quinazolin‐4‐amine]: the IC50 (usually the concentration at which inhibition is half-maximal) in the experiment with J774.2 macrophages turned out to be 45.9 ± 2.8 µM; in experiment [1] it was 6.6 ± 0.6 µM; with Vero cells, 121 ± 6.3 µM; in experiment [2], 11.9 ± 0.7 µM; in experiment [3], 2 ± 0.4 µM; in [4] it was 2.4 µM. Further, the IC50 stood at 9.4 ± 0.7 µM in experiment [5]; 14.7 ± 0.6 µM in experiment [6]; 2.7 ± 0.3 µM in [8]; 7.6 ± 0.5 µM in experiment [9]; 1.3 ± 0.6 µM in experiment [10]. The “Selectivity index Amastigote forms” value in experiment [1] turned out to be 7; in experiment [2] it was 4; in [4], 50; in experiment [8] it was 17. For the same molecule, the “Selectivity index Promastigote forms” value stood at 23 in [3], 3 in experiment [6] and 6 in experiment [9]. Further, in [5], the “Selectivity index Epimastigote forms” value is 13. Further, the “extent of inhibition of enzyme activity” value in [7] is “approximately 50%”. In experiment [10], the “Selectivity index Trypomastigote forms” value is listed as 93.

With `c1cnc(NCCCn2ccnc2)cn1` [4 b, N‐(3‐(1H‐imidazol‐1‐yl)propyl)pyrazin‐2‐amine], the IC50 in the experiment with J774.2 macrophages was 23.8 ± 1.9 µM; in [1], 2.3 ± 0.2 µM; in the experiment on Vero cells, 26.8 ± 0.9 µM; in [2] it was 2.7 ± 0.1 µM; in [3], 3.6 ± 0.4 µM; in [5], 15.7 ± 0.5 µM. In addition, the IC50 turned out to be 1.6 ± 0.2 µM in experiment [6], 2.5 µM in experiment [8] and 1.5 ± 0.2 µM in [9]. Besides, the “extent of inhibition of enzymatic activity” value in experiment [11] is reported as “more than 80%”. For the same molecule, the “Selectivity index Amastigote forms” value in [1] is given as 10; in experiment [2], 9; in experiment [8], 9. The “Selectivity index Promastigote forms” value in experiment [3] is recorded as 7; in experiment [6], 15; in experiment [9], 16. In addition, the “Selectivity index Epimastigote forms” value in [5] was 2 (2).

For the molecule `c1ccc2c(NCCCn3ccnc3)nncc2c1` [1 f, 1‐[3‐(imidazol‐1‐yl)propylamino]phthalazine], the half-inhibitory concentration (IC50) turned out to be 211 ± 10.3 µM in the experiment with J774.2 macrophages; 15 ± 0.9 µM in experiment [1]; 156 ± 4.6 µM in the experiment on Vero cells; 10.7 ± 0.7 µM in experiment [2]; 52 ± 3.6 µM in [3]; 44.3 ± 2.7 µM in experiment [4]. Further, the concentration for half-maximal inhibition (IC50) worked out at 102 ± 4.1 µM in experiment [5]; 11.1 ± 0.4 µM in experiment [6]; 44.7 ± 5.6 µM in experiment [8]; 17.8 ± 1.4 µM in experiment [9]; 40.8 ± 3.1 µM in experiment [10]. In addition, the “Selectivity index Amastigote forms” value in [1] came to 14; in [2], 20; in experiment [4], 3; in [8], 5. Besides, the “Selectivity index Promastigote forms” value in experiment [3] amounted to 4; in experiment [6], 19; in [9], 12. In addition, the “Selectivity index Epimastigote forms” value in experiment [5] turned out to be 1. Also, the “Selectivity index Trypomastigote forms” value in [10] turned out to be 4.
